eIF4H inh: inhibitors of RNA binding by human eIF4H. Q15056. eIF4H fluorescence polarization binding assay. inhibition, % at 35 µM. 290,000 compounds, 0.94% hits. AID 2012;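 note: calls also rest on retests at 20 µM and on dose response follow-up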
PABP polyA inh: blocks human PABP binding to poly(A) RNA. P11940. fluorescence polarization. calls only at 35 µM. 290,000 compounds, 1% hits;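 note: calls also rest on retests at 20 µM and on dose response follow-up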
Target sequence (P11940 whole entry, looked up): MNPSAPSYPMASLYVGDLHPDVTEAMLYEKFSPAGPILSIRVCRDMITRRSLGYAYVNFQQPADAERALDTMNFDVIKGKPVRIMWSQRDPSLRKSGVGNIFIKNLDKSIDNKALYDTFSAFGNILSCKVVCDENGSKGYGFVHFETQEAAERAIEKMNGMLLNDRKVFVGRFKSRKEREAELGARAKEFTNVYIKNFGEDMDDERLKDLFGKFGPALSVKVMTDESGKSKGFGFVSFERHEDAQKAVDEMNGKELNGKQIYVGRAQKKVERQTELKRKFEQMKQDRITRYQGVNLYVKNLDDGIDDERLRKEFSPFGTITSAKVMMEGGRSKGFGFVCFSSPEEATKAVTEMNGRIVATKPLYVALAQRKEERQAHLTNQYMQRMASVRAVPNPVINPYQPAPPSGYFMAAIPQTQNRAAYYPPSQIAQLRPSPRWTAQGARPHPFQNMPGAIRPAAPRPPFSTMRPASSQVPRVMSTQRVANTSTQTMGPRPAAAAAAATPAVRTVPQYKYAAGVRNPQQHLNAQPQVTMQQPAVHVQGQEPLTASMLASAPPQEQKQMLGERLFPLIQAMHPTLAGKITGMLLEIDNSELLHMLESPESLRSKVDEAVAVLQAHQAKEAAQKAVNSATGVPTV
VIM-2 inhibitor: blocks Pseudomonas aeruginosa VIM-2 metallo-beta-lactamase; inhibition, % at 5.6 µM; AID 1527; 290,000 compounds, 0.89% hits; purified VIM-2, nitrocefin hydrolysis, epi-absorbance fluorescence;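 active = inhibition above the mean of all tested compounds plus 3 SD, cutoff set per screening run, cut at about 7.5% in these data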;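 note: red hydrolysis product quenches plate fluorescence so inhibitors raise well fluorescence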
IMP-1 inh-1: blocks Pseudomonas aeruginosa IMP-1 metallo-beta-lactamase; purified IMP-1, nitrocefin hydrolysis, epi-absorbance fluorescence; inhibition, % at 5.6 µM; 290,000 compounds, 0.45% hits;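 active = inhibition above the mean plus 3 SD of all compounds in the same screening run, cut at about 4.5% in these data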
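System – purified recombinant IMP-1 beta-lactamase · Input – IMP-1 dispensed at 0.2 nM · Timing – 15 min preincubation plus 25 min reaction at 25 °C · Signal – Epi-absorbance fluorescence, 480 nm excitation, 530 nm emission · Measure – percent IMP-1 inhibition derived from blank-referenced optical density · Controls – Enzyme-plus-DMSO low control, enzyme-free DMSO high control · Replication – singlicate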
MLLE-PAM2 inh: blocks PAM2 peptide binding to the PABP1 MLLE domain; P11940; GST-MLLE / FITC-PAM2 fluorescence polarization; inhibition, % at 20 µM; 360,000 compounds, 0.36% hits; in the data active = inhibition above about 35%, passing the limit was not always enough
IMP-1 inh-2: IMP-1 inhibition, counter-screen for VIM-2 inhibitors | AID 1856 | purified IMP-1, nitrocefin hydrolysis, epi-absorbance fluorescence | 1,300 tested, under 10 active | shares compounds with VIM-2 inhibitor | inhibition, % at 5.6 µM
VIM-2 FRET inh: counter-screen for VIM-2 inhibitors: epi-absorbance artifacts via FRET; shares compounds with VIM-2 inhibitor; purified VIM-2, CCF2 FRET substrate hydrolysis; inhibition, % at 5.6 µM; 1,300 compounds, 23% hits;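 active = inhibition above the mean of all tested compounds plus 3 SD, cut at about 19% in these data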
TEM-1 inh: selectivity counter-screen for VIM-2 inhibitors: E. coli TEM-1 inhibitors. 1,300 compounds, 3% hits. inhibition, % at 5.6 µM. Purified TEM-1, nitrocefin hydrolysis, epi-absorbance fluorescence. shares compounds with VIM-2 inhibitor. AID 1866;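 active = inhibition above that campaign's mean inhibition plus 3 SD, cut at about 0.46% in these data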
VIM-2 confirm 2: confirmation of P. aeruginosa VIM-2 metallo-beta-lactamase inhibitors; inhibition, % at 5.6 µM; 1,300 compounds, 96% hits; AID 2187; shares compounds with VIM-2 inhibitor; purified VIM-2, nitrocefin hydrolysis, epi-absorbance;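 active = inhibition of the VIM-2 beta-lactamase enzyme above about 11% from the earlier first-round screen, limit read from the data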
Numbers stand for hits. Only some compounds are listed: those with a hit (about 2.2% of all), similar ones and a draw of the others. Unless noted, the rule behind the calls is not given here.

For CC(=O)C(=Cc1cccc(C#N)c1)C(=O)c1ccccc1 the results were MLLE-PAM2 inh inactive.
Screening CCCCNC(=O)c1cc2c(=O)n3cccc(C)c3nc2s1 returned eIF4H inh inactive, PABP polyA inh inactive, VIM-2 inhibitor 21, IMP-1 inh-1 inactive, MLLE-PAM2 inh inactive, IMP-1 inh-2 inactive, VIM-2 FRET inh inactive, TEM-1 inh inactive and VIM-2 confirm 2 25.
For CCCC(=O)C1=C(O)C(C(=O)OC)C(C)(C)CC1=Nc1ccc(N)cc1 (stereo not drawn) the results were eIF4H inh inactive, PABP polyA inh inactive, VIM-2 inhibitor inactive, IMP-1 inh-1 inactive and MLLE-PAM2 inh inactive.
For Cc1cc(C)n2cc(CSc3nnc(-c4ccccc4)o3)nc2n1 the results were eIF4H inh inactive, PABP polyA inh inactive, VIM-2 inhibitor 16, IMP-1 inh-1 inactive, MLLE-PAM2 inh inactive, IMP-1 inh-2 inactive, VIM-2 FRET inh 30, TEM-1 inh inactive and VIM-2 confirm 2 21.
Screening O=C(C1CCCO1)N1CCN(C(=S)Nc2ccc(F)c(Cl)c2)CC1 (stereo not drawn) returned eIF4H inh inactive, PABP polyA inh inactive, VIM-2 inhibitor inactive, IMP-1 inh-1 inactive and MLLE-PAM2 inh inactive.
Screening c1ccc(-c2nc(-c3ccccn3)nc(-c3ccccn3)n2)nc1 returned eIF4H inh inactive, PABP polyA inh inactive, VIM-2 inhibitor 21, IMP-1 inh-1 inactive, MLLE-PAM2 inh inactive, IMP-1 inh-2 inactive, VIM-2 FRET inh inactive, TEM-1 inh inactive and VIM-2 confirm 2 45.
`O=C1CCCC2=C1C(c1ccc(O)c(O)c1)Nc1ccc3ccccc3c12` (stereo not drawn) gave MLLE-PAM2 inh inactive.
Screening COc1ccc(C2NCCc3c2[nH]c2ccccc32)cc1CSc1nc2ccccc2s1 (stereo not drawn) returned eIF4H inh inactive, PABP polyA inh inactive, VIM-2 inhibitor inactive, IMP-1 inh-1 inactive and MLLE-PAM2 inh inactive.
For Cc1cc(C)cc(N2CC(O)=C(c3nc4ccccc4c(=O)[nH]3)C2=N)c1 the results were eIF4H inh inactive, PABP polyA inh inactive, VIM-2 inhibitor inactive, IMP-1 inh-1 inactive and MLLE-PAM2 inh inactive.
`C(=N\Nc1ncnc2sc3c(c12)CCC3)/c1ccncc1` gave eIF4H inh inactive, PABP polyA inh inactive, VIM-2 inhibitor 34, IMP-1 inh-1 inactive, MLLE-PAM2 inh inactive, IMP-1 inh-2 inactive, VIM-2 FRET inh inactive, TEM-1 inh inactive and VIM-2 confirm 2 53.
For COc1ccc2[nH]c(=O)c(CN(Cc3nnnn3Cc3ccco3)C3CCCCC3)cc2c1 the results were eIF4H inh inactive, PABP polyA inh inactive, VIM-2 inhibitor inactive, IMP-1 inh-1 inactive and MLLE-PAM2 inh inactive.
For O=C(COC(=O)C1CC2C=CC1C2)NCCc1ccccc1 (stereo not drawn) the results were eIF4H inh inactive, PABP polyA inh inactive, VIM-2 inhibitor inactive, IMP-1 inh-1 inactive and MLLE-PAM2 inh inactive.
Screening Cc1ccc(-c2n[nH]c(=S)n2Cc2ccccc2)cc1 returned eIF4H inh inactive, PABP polyA inh inactive, VIM-2 inhibitor 12.4, IMP-1 inh-1 inactive, MLLE-PAM2 inh inactive, IMP-1 inh-2 inactive, VIM-2 FRET inh 29.2, TEM-1 inh inactive and VIM-2 confirm 2 16.1.
`Oc1ccccc1-c1n[nH]c(=S)n1Cc1ccccc1` gave eIF4H inh inactive, PABP polyA inh inactive, VIM-2 inhibitor 12.5, IMP-1 inh-1 inactive, MLLE-PAM2 inh inactive, IMP-1 inh-2 inactive, VIM-2 FRET inh 25.6, TEM-1 inh inactive and VIM-2 confirm 2 15.5.
For CCN(CC(=O)Nc1cc(C)c(Cl)cc1OC)CC(=O)NC1CCS(=O)(=O)C1 (stereo not drawn) the results were eIF4H inh inactive, PABP polyA inh inactive, VIM-2 inhibitor inactive, IMP-1 inh-1 inactive and MLLE-PAM2 inh inactive.
CSc1ccccc1Nc1ncnc(N)n1 was read as eIF4H inh inactive, PABP polyA inh inactive, VIM-2 inhibitor inactive, IMP-1 inh-1 inactive and MLLE-PAM2 inh inactive.
CC(C)c1ccc(/C=c2\sc3nc(-c4ccncc4)nn3c2=O)cc1 was read as eIF4H inh inactive, PABP polyA inh inactive, VIM-2 inhibitor inactive, IMP-1 inh-1 inactive and MLLE-PAM2 inh inactive.
`O=C1c2ccccc2-c2c1cccc2C(=O)N1CCN(C(=O)c2ccco2)CC1` gave eIF4H inh inactive, PABP polyA inh inactive, VIM-2 inhibitor inactive, IMP-1 inh-1 inactive and MLLE-PAM2 inh inactive.
COc1cc(/C=N/N(CCO)C2=NS(=O)(=O)c3ccccc32)cc(OC)c1OC was read as eIF4H inh inactive, PABP polyA inh inactive, VIM-2 inhibitor 12, IMP-1 inh-1 inactive, MLLE-PAM2 inh inactive, IMP-1 inh-2 inactive, VIM-2 FRET inh inactive, TEM-1 inh inactive and VIM-2 confirm 2 21.
Screening O=C(N/N=C/c1ccncc1)c1cccs1 returned eIF4H inh inactive, PABP polyA inh inactive, VIM-2 inhibitor inactive, IMP-1 inh-1 inactive and MLLE-PAM2 inh inactive.
`Cc1nn2c(NCCCN(C)C)c3c(nc2c1-c1ccccc1)CCC3` gave eIF4H inh inactive, PABP polyA inh inactive, VIM-2 inhibitor 14, IMP-1 inh-1 inactive, MLLE-PAM2 inh inactive, IMP-1 inh-2 inactive, VIM-2 FRET inh inactive, TEM-1 inh inactive and VIM-2 confirm 2 37.
Screening O=C(N/N=C/c1ccc(-n2ccnc2)cc1)c1cccs1 returned eIF4H inh inactive, PABP polyA inh inactive, VIM-2 inhibitor 77.1, IMP-1 inh-1 inactive, MLLE-PAM2 inh inactive, IMP-1 inh-2 inactive, VIM-2 FRET inh inactive, TEM-1 inh inactive and VIM-2 confirm 2 84.1.
O=[N+]([O-])c1ccccc1Nc1nc(-c2cccnc2)cs1 was read as eIF4H inh inactive, PABP polyA inh inactive, VIM-2 inhibitor 15.6, IMP-1 inh-1 inactive, MLLE-PAM2 inh inactive, IMP-1 inh-2 inactive, VIM-2 FRET inh inactive, TEM-1 inh inactive and VIM-2 confirm 2 27.2.
`Cc1nn(CC(=O)NCCCN2CCC(N3CCCCC3)CC2)c(=O)c2cc(-c3ccccc3)nn12` gave eIF4H inh inactive, PABP polyA inh inactive, VIM-2 inhibitor 22.3, IMP-1 inh-1 inactive, MLLE-PAM2 inh inactive, IMP-1 inh-2 inactive, VIM-2 FRET inh inactive, TEM-1 inh inactive and VIM-2 confirm 2 36.5.
`Cc1ccc(S(=O)(=O)Nc2nc(C)c(NC(=O)OCCCl)s2)cc1` gave eIF4H inh inactive, PABP polyA inh inactive, VIM-2 inhibitor inactive, IMP-1 inh-1 inactive and MLLE-PAM2 inh inactive.
For Cc1cccc(-c2cc3nc(C)cc(NCCCN(C)C)n3n2)c1 the results were eIF4H inh inactive, PABP polyA inh inactive, VIM-2 inhibitor inactive, IMP-1 inh-1 inactive and MLLE-PAM2 inh inactive.
Screening Nc1cc(N)cc(-c2nc3ccccc3o2)c1 returned MLLE-PAM2 inh inactive.
